Laboratory results reported in PubChem BioAssay AID493031 (Broad Institute, 2011).
Activity calls are given as the source filed them.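 How the source made its calls: active means at 10 µM, induced P-selectin expression inhibited by 50% or more; inactive means less than 50% inhibition.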

Tested on: human washed platelets, SFLLRN-induced P-selectin, flow cytometry
Experiment: inhibition of SFLLRN-induced platelet P-selectin surface expression, cell-based, human washed platelets, flow cytometry, dry powder, single point (AID 493031)
Conditions: at 10 µM; stronger effect = higher value
Procedure, shortened: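 Measured by: flow cytometry, PE anti-P-selectin staining; test system: washed platelets from individual donors; timing: 20 min compound pretreatment, 15 min SFLLRN activation, 20 min antibody staining; dosing: compound at 10 µM; reagent: SFLLRN stimulation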

Structure (SMILES) | inhibition
CCCC(=O)Nc1cccc(NC(=O)c2ccccc2F)c1 | 97.4%
CCCC(=O)Nc1cccc(NC(=O)c2cccc(S(C)(=O)=O)c2)c1 | 23.9% (inactive)
CCCC(=O)Nc1cccc(NC(=O)c2ccccc2C)c1 | 95.8%
CCCC(=O)Nc1cccc(NC(=O)c2cccc(NC(C)=O)c2)c1 | 41% (inactive)
CCCC(=O)Nc1cccc(NC(=O)c2cccnc2)c1 | 4.33% (inactive)
CCCC(=O)Nc1cccc(NC(=O)c2cccc(-c3ccccc3)c2)c1 | 94.4%
CCCC(=O)Nc1cccc(NC(=O)c2ccc(Cl)cc2)c1 | 73.9%
CCCC(=O)Nc1cccc(NC(=O)c2ccc(C)cc2)c1 | 21.8% (inactive)
CCCC(=O)Nc1cccc(NC(=O)c2ccc(S(C)(=O)=O)cc2)c1 | 9.82% (inactive)
CCCC(=O)Nc1cccc(NC(=O)c2ccc(F)cc2)c1 | 56.9%
CCCC(=O)Nc1cccc(NC(=O)c2ccc(C(F)(F)F)cc2)c1 | 21% (inactive)
CCCC(=O)Nc1cccc(NC(=O)c2cccc(C#N)c2)c1 | 66.7%
CCCC(=O)Nc1cccc(NC(=O)c2ccccc2OC)c1 | 46.1% (inactive)
O=C(Nc1ccccc1)c1ccccc1Br | 98.5%
CCCC(=O)Nc1cccc(NC(=O)c2ccco2)c1 | 30.5% (inactive)
CCCC(=O)Nc1cccc(NC(=O)c2ccc(OC)cc2)c1 | 15.3% (inactive)
CCCC(=O)Nc1cccc(NC(=O)c2cccc([N+](=O)[O-])c2)c1 | 50.7%
CCCC(=O)Nc1cccc(NC(=O)c2cccc(Cl)c2)c1 | 94.1%
CCCC(=O)Nc1cccc(NC(=O)c2cnc3ccccc3c2)c1 | 10.4% (inactive)
CCCC(=O)Nc1cccc(NC(=O)c2cccc(Oc3ccccc3)c2)c1 | 92%
CCCC(=O)Nc1cccc(NC(=O)c2ccccc2Cl)c1 | 98.3%
